In ChEMBL document CHEMBL1154728, “Synthesis of nitroimidazole derived oxazolidinones as antibacterial agents” (Eur J Med Chem, 2010):
≈ marks a conversion by molar mass, not a printed value.

How the values were obtained:
Staphylococcus aureus [1] = assay: Antibacterial activity against […] Staphylococcus aureus ATCC 29213 after 24 hrs by spectrophotometry; format: functional; settings: ATCC 29213, 24 h
Procedure, shortened: (§1)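 Strains grown on nutrient agar at 37 °C for 24 h, then suspended in normal saline with 0.05% Tween 20 at about […] cells/mL (0.5 McFarland). Broth microdilution in Mueller Hinton broth per NCCLS. DMSO stock 1 mg/mL diluted into broth, then two-fold serial dilutions. Plates incubated at 35 °C in a moist, dark chamber. MIC read spectrophotometrically at 24 h.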

Staphylococcus aureus [2] = assay: Antibacterial activity against methicillin resistant Staphylococcus aureus ATCC 70069 after 24 hrs by spectrophotometry; format: functional; settings: ATCC 70069, 24 h; procedure, shortened: as §1
Staphylococcus aureus [3] = assay: Antibacterial activity against […] Staphylococcus aureus ATCC 25923 after 24 hrs by spectrophotometry; format: functional; settings: ATCC 25923, 24 h; procedure, shortened: as §1
Bacillus cereus = assay: Antibacterial activity against Bacillus cereus MTCC 430 after 24 hrs by spectrophotometry; format: functional; settings: MTCC 430, 24 h
Procedure, shortened: (§2)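 Strains grown on nutrient agar at 37 °C for 24 h, suspended in normal saline with 0.05% Tween 20 to about […] cells/mL (0.5 McFarland). Broth microdilution per NCCLS in Mueller Hinton broth. Compounds dissolved in DMSO at 1 mg/mL (stock), serially two-fold diluted. Growth, drug and negative controls included. Incubation at 35 °C, moist and dark; MIC read spectrophotometrically at 24 h.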

Streptococcus pyogenes = assay: Antibacterial activity against Streptococcus pyogenes after 24 hrs by spectrophotometry; format: functional; procedure, shortened: as §2
Enterococcus faecalis = assay: Antibacterial activity against Enterococcus faecalis MTCC439 after 24 hrs by spectrophotometry; format: functional; settings: MTCC439, 24 h; procedure, shortened: as §2
Klebsiella pneumoniae = assay: Antibacterial activity against Klebsiella pneumoniae ATCC 27736 after 24 hrs by spectrophotometry; format: functional; settings: ATCC 27736, 24 h; procedure, shortened: as §2
L929 [4] = assay: Cytotoxicity against mouse L929 cells assessed as cell viability after 24 hrs by MTT assay; format: cell-based; settings: l929, 24 h
Procedure, shortened: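 Mouse fibroblast L929 cells seeded at 1 × 10³ cells per well in DMEM under humidified 5% CO₂. Medium switched to serum-free DMEM at 90% confluency (5 h). Cells exposed 24 h to a two-fold series ([…], then 12.5 down to 0.09). MTT read-out: absorbance at 570 minus 630 nm taken as the viability index.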

L929 [5] = assay: Cytotoxicity against mouse L929 cells assessed as change in morphology at 50 ug/ml after 24 hrs by phase contrast microscopy; format: cell-based; settings: l929, 24 h
Procedure, shortened: (§3)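 L929 fibroblasts in DMEM under 5% CO₂, switched to serum-free DMEM at 90% confluency, then exposed to compound for 24 h. Cells were fixed in the wells and stained with Giemsa for 30 min at 37 °C. Morphology was examined by phase contrast microscopy against untreated control cells.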

L929 [6] = assay: Cytotoxicity against mouse L929 cells assessed as change in morphology at 0.09 ug/ml after 24 hrs by phase contrast microscopy; format: cell-based; settings: l929, 24 h; procedure, shortened: as §3

Row | SMILES | MIC (Staphylococcus aureus [1]) [µg/mL] | MIC (Staphylococcus aureus [2]) [µg/mL] | MIC (Staphylococcus aureus [3]) [µg/mL] | MIC (Bacillus cereus) [µg/mL] | MIC (Streptococcus pyogenes) [µg/mL] | MIC (Enterococcus faecalis) [µg/mL] | MIC (Klebsiella pneumoniae) [µg/mL] | Activity (L929 [4]) | Activity (L929 [5]) | Activity (L929 [6])
1 | CN[C@H](CC(C)C)C(=O)N[C@H]1C(=O)N[C@@H](CC(N)=O)C(=O)N[C@H]2C(=O)N[C@H]3C(=O)N[C@H](C(=O)N[C@H](C(=O)O)c4cc(O)cc(O)c4-c4cc3ccc4O)[C@H](O)c3ccc(c(Cl)c3)Oc3cc2cc(c3O[C@@H]2O[C@H](CO)[C@@H](O)[C@H](O)[C@H]2O[C@H]2C[C@](C)(N)[C@H](O)[C@H](C)O2)Oc2ccc(cc2Cl)[C@H]1O [VANCOMYCIN] | 1.56 (≈ 1.08 µM) | 6.25 (≈ 4.31 µM) | 0.39 (≈ 0.269 µM) | 0.19 (≈ 0.131 µM) | 0.39 (≈ 0.269 µM) | 0.78 (≈ 0.538 µM) |  |  |  | 
2 | CC(=O)NC[C@H]1CN(c2ccc(N3CCN(CCCn4c([N+](=O)[O-])cnc4C)CC3)c(F)c2)C(=O)O1 | 12.5 (≈ 24.8 µM) | 6.25 (≈ 12.4 µM) | 12.5 (≈ 24.8 µM) | 6.25 (≈ 12.4 µM) | 1.56 (≈ 3.1 µM) | 12.5 (≈ 24.8 µM) | 1.56 (≈ 3.1 µM) |  |  | 
3 | CC(=O)NC[C@H]1CN(c2ccc(N3CCOCC3)c(F)c2)C(=O)O1 [LINEZOLID] | 3.12 (≈ 9.25 µM) | 1.56 (≈ 4.62 µM) | 1.56 (≈ 4.62 µM) | 0.78 (≈ 2.31 µM) | 1.56 (≈ 4.62 µM) | 3.12 (≈ 9.25 µM) | 1.56 (≈ 4.62 µM) |  |  | 
4 | CC(=O)NC[C@H]1CN(c2ccc(N3CCN(CC(O)Cn4c([N+](=O)[O-])cnc4C)CC3)c(F)c2)C(=O)O1 (stereo partly specified) | 1.56 (≈ 3 µM) | 0.39 (≈ 0.751 µM) | 3.12 (≈ 6.01 µM) | 0.78 (≈ 1.5 µM) | 0.39 (≈ 0.751 µM) | 1.56 (≈ 3 µM) | > 50 |  |  | 
5 | CC(=O)NC[C@H]1CN(c2ccc(N3CCN(CCCn4ccnc4[N+](=O)[O-])CC3)c(F)c2)C(=O)O1 | 12.5 (≈ 25.5 µM) | 6.25 (≈ 12.8 µM) | 6.25 (≈ 12.8 µM) | 6.25 (≈ 12.8 µM) | 0.78 (≈ 1.59 µM) | 12.5 (≈ 25.5 µM) | 0.78 (≈ 1.59 µM) |  |  | 
6 | CC(=O)NC[C@H]1CN(c2ccc(N3CCN(CCCn4cnc([N+](=O)[O-])c4)CC3)c(F)c2)C(=O)O1 | 0.78 (≈ 1.59 µM) | 0.78 (≈ 1.59 µM) | 0.78 (≈ 1.59 µM) | 0.78 (≈ 1.59 µM) | 0.39 (≈ 0.797 µM) | 0.78 (≈ 1.59 µM) | 0.78 (≈ 1.59 µM) | Toxic | Toxic | Non-toxic
7 | CC(=O)NC[C@H]1CN(c2ccc(N3CCN(C(=O)Cn4c([N+](=O)[O-])cnc4C)CC3)c(F)c2)C(=O)O1 | 6.25 (≈ 12.4 µM) | 6.25 (≈ 12.4 µM) | 6.25 (≈ 12.4 µM) | 1.56 (≈ 3.1 µM) | 1.56 (≈ 3.1 µM) | 6.25 (≈ 12.4 µM) | 3.12 (≈ 6.2 µM) |  |  | 
8 | CC(=O)NC[C@H]1CN(c2ccc(N3CCN(CC(O)Cn4cnc([N+](=O)[O-])c4)CC3)c(F)c2)C(=O)O1 (stereo partly specified) | 12.5 (≈ 24.7 µM) | 6.25 (≈ 12.4 µM) | 6.25 (≈ 12.4 µM) | 3.12 (≈ 6.17 µM) | 3.12 (≈ 6.17 µM) |  | > 50 |  |  | 
9 | CC(=O)NC[C@H]1CN(c2ccc(N3CCN(CCn4c([N+](=O)[O-])cnc4C)CC3)c(F)c2)C(=O)O1 | 3.12 (≈ 6.37 µM) | 0.78 (≈ 1.59 µM) | 3.12 (≈ 6.37 µM) | 0.097 (≈ 0.198 µM) | 0.78 (≈ 1.59 µM) | 3.12 (≈ 6.37 µM) | 0.78 (≈ 1.59 µM) | Toxic | Toxic | Non-toxic
10 | CC(=O)NC[C@H]1CN(c2ccc(N3CCN(CCn4ccnc4[N+](=O)[O-])CC3)c(F)c2)C(=O)O1 | 12.5 (≈ 26.3 µM) | 6.25 (≈ 13.1 µM) | 12.5 (≈ 26.3 µM) | 0.78 (≈ 1.64 µM) | 0.78 (≈ 1.64 µM) | 25 (≈ 52.6 µM) | 25 (≈ 52.6 µM) |  |  | 
11 | CC(=O)NC[C@H]1CN(c2ccc(N3CCN(C(=O)Cn4cnc([N+](=O)[O-])c4)CC3)c(F)c2)C(=O)O1 | 12.5 (≈ 25.5 µM) | 3.12 (≈ 6.37 µM) | 12.5 (≈ 25.5 µM) | 6.25 (≈ 12.8 µM) | 1.56 (≈ 3.19 µM) | 25 (≈ 51.1 µM) | 25 (≈ 51.1 µM) |  |  | 
